# Data from ChEMBL document CHEMBL1140069, “In vitro antifungal activity of polyfunctionalized 2-(hetero)arylquinolines prepared through imino Diels-Alder reactions” (2008).
# Key:
# Format in all cases: functional
# Aspergillus flavus = assay: Antifungal activity against Aspergillus flavus ATCC 9170 after 48 hrs by broth microdilution technique; details: ATCC 9170, 48 h
# Summary of the method: (§1)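 CLSI broth microdilution: M-27 A2 for yeasts and M-38 A for filamentous fungi. Medium is RPMI-1640 buffered to pH 7.0 with MOPS. Compound is diluted twofold from 250 to 0.98, final DMSO ≤2%. Inoculum is 1–5 × 10³ CFU/mL. Plates are incubated at 35 °C in a moist, dark chamber and read visually at 48 h. MIC100 is the lowest concentration giving total growth inhibition versus drug-free control.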
# Aspergillus niger = assay: Antifungal activity against Aspergillus niger ATCC 9029 after 48 hrs by broth microdilution technique; details: ATCC 9029, 48 h; summary of the method: as §1
# Nannizzia gypsea = assay: Antifungal activity against Microsporum gypseum C115 after 48 hrs by broth microdilution technique; summary of the method: as §1
# Candida albicans [1] = assay: Antimicrobial activity against Candida albicans ATCC 10231 at 100 ug/ml after 24 hrs; details: ATCC 10231, 24 h
# Summary of the method: (§2)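 Growth-inhibition microplate test. Strains are grown on Sabouraud-chloramphenicol agar for 48 h at 30 °C, and inoculum is added to RPMI-1640 containing compound at a final 100–6.25, with DMSO ≤2%. Each strain has a growth control (same DMSO, no compound) and a sterility control.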
# Candida albicans [2] = assay: Antimicrobial activity against Candida albicans ATCC 10231 at 12.5 ug/ml after 24 hrs; details: ATCC 10231, 24 h; summary of the method: as §2
# Candida albicans [3] = assay: Antimicrobial activity against Candida albicans ATCC 10231 at 6.25 ug/ml after 24 hrs; details: ATCC 10231, 24 h; summary of the method: as §2
# Cryptococcus neoformans [4] = assay: Antimicrobial activity against Cryptococcus neoformans IM 972724 isolate at 6.25 ug/ml after 48 hrs
# Summary of the method: (§3)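 Clinical Cryptococcus isolates kept on Sabouraud-dextrose agar slopes; inoculum 1–5 × 10³ CFU/mL. Quinoline DMSO stocks were diluted in RPMI-1640 to final 100–6.25 µg/mL, with DMSO ≤2%. An equal volume of inoculum was added (200 µL per well). Run in triplicate.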
# Cryptococcus neoformans [5] = assay: Antimicrobial activity against Cryptococcus neoformans ATCC 32264 at 50 ug/ml after 48 hrs; details: ATCC 32264, 48 h
# Summary of the method: (§4)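 Percent growth inhibition in 96-well microplates. Compound stocks in DMSO (≤2%) were diluted in RPMI-1640 to final 100–6.25 µg/mL, and 100 µL inoculum was added (final 200 µL). Controls were a growth well (inoculum with matching DMSO, no compound) and a sterility well (no inoculum). Inhibition was calculated against growth and sterility wells.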
# Cryptococcus neoformans [6] = assay: Antimicrobial activity against Cryptococcus neoformans IM 972724 isolate at 50 ug/ml after 48 hrs; summary of the method: as §3
# Cryptococcus neoformans [7] = assay: Antimicrobial activity against Cryptococcus neoformans IM 042074 isolate at 100 ug/ml after 48 hrs; summary of the method: as §4
# Cryptococcus neoformans [8] = assay: Antimicrobial activity against Cryptococcus neoformans IM 042074 isolate at 50 ug/ml after 48 hrs; summary of the method: as §4
# Cryptococcus neoformans [9] = assay: Antimicrobial activity against Cryptococcus neoformans IM 042074 isolate at 12.5 ug/ml after 48 hrs; summary of the method: as §4
# Cryptococcus neoformans [10] = assay: Antimicrobial activity against Cryptococcus neoformans IM 042074 isolate at 6.25 ug/ml after 48 hrs; summary of the method: as §4
# Cryptococcus neoformans [11] = assay: Antimicrobial activity against Cryptococcus neoformans IM 983036 isolate at 25 ug/ml after 48 hrs; summary of the method: as §3
# Cryptococcus neoformans [12] = assay: Antimicrobial activity against Cryptococcus neoformans IM 983036 isolate at 12.5 ug/ml after 48 hrs; summary of the method: as §3
# Cryptococcus neoformans [13] = assay: Antimicrobial activity against Cryptococcus neoformans IM 983036 isolate at 6.25 ug/ml after 48 hrs; summary of the method: as §3
# Cryptococcus neoformans [14] = assay: Antimicrobial activity against Cryptococcus neoformans IM 00319 isolate at 100 ug/ml after 48 hrs; summary of the method: as §4
# Cryptococcus neoformans [15] = assay: Antimicrobial activity against Cryptococcus neoformans IM 00319 isolate at 50 ug/ml after 48 hrs; summary of the method: as §4
# Cryptococcus neoformans [16] = assay: Antimicrobial activity against Cryptococcus neoformans IM 00319 isolate at 25 ug/ml after 48 hrs; summary of the method: as §4
# Cryptococcus neoformans [17] = assay: Antimicrobial activity against Cryptococcus neoformans IM 972751 isolate at 100 ug/ml after 48 hrs; summary of the method: as §3
# Cryptococcus neoformans [18] = assay: Antimicrobial activity against Cryptococcus neoformans IM 972751 isolate at 25 ug/ml after 48 hrs; summary of the method: as §3
# Cryptococcus neoformans [19] = assay: Antimicrobial activity against Cryptococcus neoformans IM 972751 isolate at 6.25 ug/ml after 48 hrs; summary of the method: as §3
# Cryptococcus neoformans [20] = assay: Antimicrobial activity against Cryptococcus neoformans IM 031631 isolate at 50 ug/ml after 48 hrs; summary of the method: as §4
# Cryptococcus neoformans [21] = assay: Antimicrobial activity against Cryptococcus neoformans IM 031631 isolate at 25 ug/ml after 48 hrs; summary of the method: as §4
# Cryptococcus neoformans [22] = assay: Antimicrobial activity against Cryptococcus neoformans IM 031631 isolate at 6.25 ug/ml after 48 hrs; summary of the method: as §4
# Cryptococcus neoformans [23] = assay: Antimicrobial activity against Cryptococcus neoformans IM 031706 isolate at 100 ug/ml after 48 hrs; summary of the method: as §4
# Cryptococcus neoformans [24] = assay: Antimicrobial activity against Cryptococcus neoformans IM 031706 isolate at 25 ug/ml after 48 hrs; summary of the method: as §4
# Cryptococcus neoformans [25] = assay: Antimicrobial activity against Cryptococcus neoformans IM 031706 isolate at 12.5 ug/ml after 48 hrs; summary of the method: as §4
# Cryptococcus neoformans [26] = assay: Antimicrobial activity against Cryptococcus neoformans IM 961951 isolate at 100 ug/ml after 48 hrs; summary of the method: as §4
# Cryptococcus neoformans [27] = assay: Antimicrobial activity against Cryptococcus neoformans IM 961951 isolate at 50 ug/ml after 48 hrs; summary of the method: as §3
# Cryptococcus neoformans [28] = assay: Antimicrobial activity against Cryptococcus neoformans IM 961951 isolate at 25 ug/ml after 48 hrs; summary of the method: as §3
# Cryptococcus neoformans [29] = assay: Antimicrobial activity against Cryptococcus neoformans IM 961951 isolate at 12.5 ug/ml after 48 hrs; summary of the method: as §4
# Cryptococcus neoformans [30] = assay: Antimicrobial activity against Cryptococcus neoformans IM 961951 isolate at 6.25 ug/ml after 48 hrs; summary of the method: as §3
# Cryptococcus neoformans [31] = assay: Antimicrobial activity against Cryptococcus neoformans IM 052470 isolate at 100 ug/ml after 48 hrs; summary of the method: as §4
# Cryptococcus neoformans [32] = assay: Antimicrobial activity against Cryptococcus neoformans IM 052470 isolate at 25 ug/ml after 48 hrs; summary of the method: as §4
# Cryptococcus neoformans [33] = assay: Antimicrobial activity against Cryptococcus neoformans ATCC 32264 at 12.5 ug/ml after 48 hrs; details: ATCC 32264, 48 h; summary of the method: as §4
# Cryptococcus neoformans [34] = assay: Antimicrobial activity against Cryptococcus neoformans IM 983040 isolate at 50 ug/ml after 48 hrs; summary of the method: as §3
# Cryptococcus neoformans [35] = assay: Antimicrobial activity against Cryptococcus neoformans IM 983040 isolate at 25 ug/ml after 48 hrs; summary of the method: as §3
# Cryptococcus neoformans [36] = assay: Antimicrobial activity against Cryptococcus neoformans IM 983040 isolate at 6.25 ug/ml after 48 hrs; summary of the method: as §3
# Cryptococcus neoformans [37] = assay: Antimicrobial activity against Cryptococcus neoformans IM 972724 isolate at 100 ug/ml after 48 hrs; summary of the method: as §3
# Cryptococcus neoformans [38] = assay: Antimicrobial activity against Cryptococcus neoformans IM 052470 isolate at 6.25 ug/ml after 48 hrs; summary of the method: as §4
# Candida albicans [39] = assay: Antifungal activity against Candida albicans ATCC 10231 after 48 hrs by broth microdilution technique; details: ATCC 10231, 48 h; summary of the method: as §1
# Cryptococcus neoformans [40] = assay: Antifungal activity against Cryptococcus neoformans ATCC 32264 after 48 hrs by broth microdilution technique; details: ATCC 32264, 48 h; summary of the method: as §1
compound,measurement,setting,value
c1ccc2nc(-c3ccncc3)ccc2c1,MIC,Aspergillus flavus,50 µg/mL
same,MIC,Aspergillus niger,50 µg/mL
same,MIC,Nannizzia gypsea,50 µg/mL
same,inhibition at 100 µg/mL,Candida albicans [1],100%
same,inhibition at 12.5 µg/mL,Candida albicans [2],41%
same,inhibition at 6.25 µg/mL,Candida albicans [3],19%
same,inhibition at 6.25 µg/mL,Cryptococcus neoformans [4],0%
same,inhibition at 50 µg/mL,Cryptococcus neoformans [5],100%
same,inhibition at 50 µg/mL,Cryptococcus neoformans [6],23%
same,inhibition at 100 µg/mL,Cryptococcus neoformans [7],92%
same,inhibition at 50 µg/mL,Cryptococcus neoformans [8],87%
same,inhibition at 12.5 µg/mL,Cryptococcus neoformans [9],76%
same,inhibition at 6.25 µg/mL,Cryptococcus neoformans [10],68%
same,inhibition at 25 µg/mL,Cryptococcus neoformans [11],45%
same,inhibition at 12.5 µg/mL,Cryptococcus neoformans [12],20%
same,inhibition at 6.25 µg/mL,Cryptococcus neoformans [13],0%
same,inhibition at 100 µg/mL,Cryptococcus neoformans [14],92%
same,inhibition at 50 µg/mL,Cryptococcus neoformans [15],80%
same,inhibition at 25 µg/mL,Cryptococcus neoformans [16],52%
same,inhibition at 100 µg/mL,Cryptococcus neoformans [17],98%
same,inhibition at 25 µg/mL,Cryptococcus neoformans [18],9%
same,inhibition at 6.25 µg/mL,Cryptococcus neoformans [19],0%
same,inhibition at 50 µg/mL,Cryptococcus neoformans [20],75%
same,inhibition at 25 µg/mL,Cryptococcus neoformans [21],57%
same,inhibition at 6.25 µg/mL,Cryptococcus neoformans [22],12%
same,inhibition at 100 µg/mL,Cryptococcus neoformans [23],100%
same,inhibition at 25 µg/mL,Cryptococcus neoformans [24],57%
same,inhibition at 12.5 µg/mL,Cryptococcus neoformans [25],41%
same,inhibition at 100 µg/mL,Cryptococcus neoformans [26],97%
same,inhibition at 50 µg/mL,Cryptococcus neoformans [27],89%
same,inhibition at 25 µg/mL,Cryptococcus neoformans [28],78%
same,inhibition at 12.5 µg/mL,Cryptococcus neoformans [29],34%
same,inhibition at 6.25 µg/mL,Cryptococcus neoformans [30],4%
same,inhibition at 100 µg/mL,Cryptococcus neoformans [31],99%
same,inhibition at 25 µg/mL,Cryptococcus neoformans [32],53%
same,inhibition at 12.5 µg/mL,Cryptococcus neoformans [33],90%
same,inhibition at 50 µg/mL,Cryptococcus neoformans [34],34%
same,inhibition at 25 µg/mL,Cryptococcus neoformans [35],12%
same,inhibition at 6.25 µg/mL,Cryptococcus neoformans [36],0%
same,inhibition at 100 µg/mL,Cryptococcus neoformans [37],74%
same,inhibition at 6.25 µg/mL,Cryptococcus neoformans [38],0%
same,MIC,Candida albicans [39],100 µg/mL
same,MIC,Cryptococcus neoformans [40],50 µg/mL
c1ccc(-c2ccc3ccccc3n2)cc1 [2-PHENYLQUINOLINE],MIC,Aspergillus flavus,> 250 µg/mL
same,MIC,Aspergillus niger,> 250 µg/mL
same,MIC,Nannizzia gypsea,16 µg/mL
same,inhibition at 100 µg/mL,Candida albicans [1],0%
same,inhibition at 12.5 µg/mL,Candida albicans [2],0%
same,inhibition at 6.25 µg/mL,Candida albicans [3],0%
same,inhibition at 6.25 µg/mL,Cryptococcus neoformans [4],0%
same,inhibition at 50 µg/mL,Cryptococcus neoformans [5],100%
same,inhibition at 50 µg/mL,Cryptococcus neoformans [6],87%
same,inhibition at 100 µg/mL,Cryptococcus neoformans [7],84%
same,inhibition at 50 µg/mL,Cryptococcus neoformans [8],77%
same,inhibition at 12.5 µg/mL,Cryptococcus neoformans [9],7%
same,inhibition at 6.25 µg/mL,Cryptococcus neoformans [10],0%
same,inhibition at 25 µg/mL,Cryptococcus neoformans [11],0%
same,inhibition at 12.5 µg/mL,Cryptococcus neoformans [12],0%
same,inhibition at 6.25 µg/mL,Cryptococcus neoformans [13],0%
same,inhibition at 100 µg/mL,Cryptococcus neoformans [14],47%
same,inhibition at 50 µg/mL,Cryptococcus neoformans [15],34%
same,inhibition at 25 µg/mL,Cryptococcus neoformans [16],14%
same,inhibition at 100 µg/mL,Cryptococcus neoformans [17],83%
same,inhibition at 25 µg/mL,Cryptococcus neoformans [18],22%
same,inhibition at 6.25 µg/mL,Cryptococcus neoformans [19],0%
same,inhibition at 50 µg/mL,Cryptococcus neoformans [20],34%
same,inhibition at 25 µg/mL,Cryptococcus neoformans [21],15%
same,inhibition at 6.25 µg/mL,Cryptococcus neoformans [22],0%
same,inhibition at 100 µg/mL,Cryptococcus neoformans [23],67%
same,inhibition at 25 µg/mL,Cryptococcus neoformans [24],17%
same,inhibition at 12.5 µg/mL,Cryptococcus neoformans [25],0%
same,inhibition at 100 µg/mL,Cryptococcus neoformans [26],45%
same,inhibition at 50 µg/mL,Cryptococcus neoformans [27],32%
same,inhibition at 25 µg/mL,Cryptococcus neoformans [28],10%
same,inhibition at 12.5 µg/mL,Cryptococcus neoformans [29],0%
same,inhibition at 6.25 µg/mL,Cryptococcus neoformans [30],0%
same,inhibition at 100 µg/mL,Cryptococcus neoformans [31],88%
same,inhibition at 25 µg/mL,Cryptococcus neoformans [32],35%
same,inhibition at 12.5 µg/mL,Cryptococcus neoformans [33],32%
same,inhibition at 50 µg/mL,Cryptococcus neoformans [34],29%
same,inhibition at 25 µg/mL,Cryptococcus neoformans [35],13%
same,inhibition at 6.25 µg/mL,Cryptococcus neoformans [36],0%
same,inhibition at 100 µg/mL,Cryptococcus neoformans [37],99%
same,inhibition at 6.25 µg/mL,Cryptococcus neoformans [38],0%
same,MIC,Candida albicans [39],250 µg/mL
same,MIC,Cryptococcus neoformans [40],31.2 µg/mL
